Published values of several laboratories.
Target: Serine/threonine-protein kinase Nek6 (NEK6, Homo sapiens, UniProt Q9HC98)

N#CCCc1ccc2c(c1)-c1[nH]c3ccc([N+](=O)[O-])cc3c1CC(=O)N2
remaining signal (cell-free assay; 0.5 µM): 101%

C[C@H](c1ccnc(Nc2nc3ccc(-c4cc(N(C)C)ncn4)cc3[nH]2)c1)N1CCN(C(=O)CC(F)(F)F)CC1
remaining binding (cell-free assay; competition with immobilised ligand; 0.1 µM): 83%

CCN(CC)CCNC(=O)c1c(C)[nH]c(/C=C2\C(=O)Nc3ccc(F)cc32)c1C
inhibition (enzyme activity; inhibitor; 10 µM): -9%

CN1CC(Oc2cnc(C#N)cc2-c2ccn3nc(NC(=O)C4CC4)cc3c2)C1
inhibition (enzyme activity; inhibitor; 1 µM): 2%

CCOCCn1cc(C(=O)Nc2ccc(-n3nc(-c4cccnc4)cc3C(F)(F)F)cn2)ccc1=O
remaining binding (cell-free assay; competition with immobilised ligand; 1 µM): 96%

Cc1ccc(NC(=O)c2ccc(C)c(C(F)(F)F)c2)cc1C#Cc1nn(C2CCC(O)CC2)c2ncnc(N)c12 (stereo not shown)
remaining signal (cell-free assay; 10 µM): 98%

CNC(=O)c1cc(Oc2ccc(NC(=O)Nc3ccc(Cl)c(C(F)(F)F)c3)cc2)ccn1
inhibition (enzyme activity; inhibitor; 10 µM): -16%

FC(F)(F)Oc1cccc(-c2cnc3ccc(-c4ccncc4)nn23)c1
activity vs control (enzyme activity; inhibitor; radiometric; 1 µM): 92%

COc1cc2ncnc(Nc3ccc(Oc4ccccc4)cc3C)c2cc1OC
inhibition (enzyme activity; inhibitor; 1 µM): -8%

Cn1cc(Cl)c2c(Oc3c(F)cc(Nc4cc(Cl)nc(N)n4)cc3F)ccnc21
remaining binding (cell-free assay; competition with immobilised ligand; 0.1 µM): 100%

CN(c1ncccc1CNc1nc(Nc2ccc3c(c2)CC(=O)N3)ncc1C(F)(F)F)S(C)(=O)=O
inhibition (enzyme activity; inhibitor; 1 µM): 11.8%

CCCCN(CCCC)C(=O)CN1C[C@H](c2cc(OC)c3c(c2)OCO3)[C@@H](C(=O)O)[C@@H]1CC(C)(C)CCC
remaining binding (cell-free assay; competition with immobilised ligand; 1 µM): 100%

CCCS(=O)(=O)Nc1ccc(F)c(C(=O)c2c[nH]c3ncc(-c4ccc(Cl)cc4)cc23)c1F
inhibition (enzyme activity; inhibitor; 1 µM): < 10%
